Assay outcomes from PubChem.
Compounds with a hit are over-represented: about 4.7% of the library has one in this group of screens.
VIM-2 inhibitor: blocks Pseudomonas aeruginosa VIM-2 metallo-beta-lactamase; AID 1527; purified VIM-2, nitrocefin hydrolysis, epi-absorbance fluorescence; 290,000 tested, 0.89% active; inhibition, % at 5.6 µM;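 active = inhibition above the mean of all tested compounds plus 3 SD, cutoff set per screening run, cut at about 7.5% in these data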;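 also: red hydrolysis product quenches plate fluorescence so inhibitors raise well fluorescence; 0% = enzyme with DMSO and 100% = DMSO without enzyme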
Mdm2-MdmX inh: inhibitors of human Mdm2/MdmX interaction | SaOS-2 split-luciferase Mdm2/MdmX complementation, luminescence | inhibition, % at 8 µM | 330,000 tested, 3% active | AID 485346;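 active = inhibition of at least 50% at 8 µM in the primary screen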
aSyn UTR inh: 5' untranslated region of α-synuclein, MLPCN primary screen; alpha-synuclein 5'UTR reporter, inhibitor activity; inhibition, % (tested at 7.5 µM); 300,000 tested, 0.82% active; AID 1813; in the data active = inhibition above about 60%;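 also: H4 neuroglioblastoma cells stably carrying SNCA 5'UTR luciferase fusion; 0% = DMSO wells and 100% = positive control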
IMP-1 inh: blocks Pseudomonas aeruginosa IMP-1 metallo-beta-lactamase | purified IMP-1, nitrocefin hydrolysis, epi-absorbance fluorescence | 290,000 tested, 0.45% active | inhibition, % at 5.6 µM | AID 1556;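 active = inhibition above the mean plus 3 SD of all compounds in the same screening run, cut at about 4.5% in these data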;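 also: 0% = IMP-1 with DMSO and 100% = DMSO wells lacking enzyme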
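System: Purified IMP-1 | Read-out basis: Percent enzyme inhibition | Controls: IMP-1 with DMSO as 0%, enzyme-free DMSO as 100% | Replicates: One well per compound | Doses: 5.6 µM nominal single concentration | Detection: Epi-absorbance fluorescence, 480 nm excitation, 530 nm emission | Incubation: 25 °C, 15 min preincubation, 25 min reaction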
697 NFkB inh: inhibitors of the PMA/ionomycin-induced NF-kB reporter in 697 B cells. 697 B-cell NF-kB luciferase reporter, 16 h. inhibition, % at 4 µM. 330,000 tested, 0.33% active. AID 435022; in the data active = inhibition above about 35%
Jurkat NFkB inh: inhibitors of the PMA/ionomycin-induced NF-kB reporter in Jurkat cells; PMA/ionomycin-induced NF-kB luciferase reporter, luminescence; inhibition, % at 4 µM; 330,000 tested, 0.53% active; in the data active = inhibition above about 50%
* marks the source's active call; other numbers are inactive results.

For N#Cc1cc2cc3c(cc2nc1N1CCOCC1)OCO3 the results were VIM-2 inhibitor -1, Mdm2-MdmX inh -23, aSyn UTR inh -19, IMP-1 inh 4.5*, 697 NFkB inh -3 and Jurkat NFkB inh -18.
CN(CCC#N)c1ccc(/C=C(\C#N)c2ccccn2)cc1 was read as VIM-2 inhibitor 3, Mdm2-MdmX inh -137, aSyn UTR inh -28, IMP-1 inh 25*, 697 NFkB inh -18 and Jurkat NFkB inh -29.
Screening Cn1c(C(=O)N2CCN(C(=O)c3ccco3)CC2)cc2c(=O)n(C)c3ccccc3c21 returned VIM-2 inhibitor 11*, Mdm2-MdmX inh 7, aSyn UTR inh 7, IMP-1 inh -2, 697 NFkB inh 9 and Jurkat NFkB inh 15.
Screening COC(=O)C1CCN(C2=C(NS(=O)(=O)c3ccc(Cl)cc3)C(=O)c3ccccc3C2=O)CC1 returned VIM-2 inhibitor 8.4*, Mdm2-MdmX inh 2, aSyn UTR inh 3, IMP-1 inh -1, 697 NFkB inh -33 and Jurkat NFkB inh -11.
Oc1ccc(/C=C/c2ccc3ccccc3n2)cc1 was read as VIM-2 inhibitor -2, Mdm2-MdmX inh -27, aSyn UTR inh 90*, IMP-1 inh -3, 697 NFkB inh -116 and Jurkat NFkB inh 15.
Screening CN(C)C1=NCCN1CC1CCCCCC1 returned Mdm2-MdmX inh -9, 697 NFkB inh -3 and Jurkat NFkB inh -3.
For N/C(=N\OC(=O)c1cc([N+](=O)[O-])ccc1Cl)c1cccnc1 the results were VIM-2 inhibitor -2, Mdm2-MdmX inh 38, aSyn UTR inh 88*, IMP-1 inh -3, 697 NFkB inh 11 and Jurkat NFkB inh 3.
`CCC1CCCCN1CCCNC(=O)c1c(O)nc2c(C)cccn2c1=O` (stereo unspecified) gave VIM-2 inhibitor 9.6*, Mdm2-MdmX inh 25, aSyn UTR inh 2, IMP-1 inh -1, 697 NFkB inh 10 and Jurkat NFkB inh -4.
COc1cc(NC(=O)Cn2c(-c3cncs3)nc3ccccc32)cc(OC)c1OC was read as VIM-2 inhibitor 8.6*, Mdm2-MdmX inh 14, aSyn UTR inh 12, IMP-1 inh -3, 697 NFkB inh 7 and Jurkat NFkB inh -5.
CCOc1ccc(C(=O)CCC(=O)N2CCN(c3ncccn3)CC2)cc1 was read as VIM-2 inhibitor 0, Mdm2-MdmX inh 2, aSyn UTR inh 1, IMP-1 inh 4, 697 NFkB inh -17 and Jurkat NFkB inh -42.
O=C(CCCc1ccccc1)Nc1ccc(S(=O)(=O)N2CCOCC2)cc1 was read as VIM-2 inhibitor -1, Mdm2-MdmX inh -22, aSyn UTR inh 1, IMP-1 inh -2, 697 NFkB inh 10 and Jurkat NFkB inh -9.
For CCCCC1(C)OC(=O)C(=Cc2ccc(-c3ccc(Cl)c(C(=O)O)c3)o2)C(=O)O1 (stereo unspecified) the results were VIM-2 inhibitor 2, Mdm2-MdmX inh 20, aSyn UTR inh 2, IMP-1 inh 29*, 697 NFkB inh 12 and Jurkat NFkB inh 11.
`O=C(CNC(=O)c1ccccc1F)Nc1ccc2c(c1)OCO2` gave Mdm2-MdmX inh -32, 697 NFkB inh -44 and Jurkat NFkB inh -1.
`Cc1cc(C)c2c(n1)sc1c(N3CCN(CCO)CC3)ncnc12` gave VIM-2 inhibitor 12*, Mdm2-MdmX inh 13, aSyn UTR inh 15, IMP-1 inh 2, 697 NFkB inh 26 and Jurkat NFkB inh 2.
Screening Cc1ccc(C(=O)C2=C(O)C(=O)N(CC3CCCO3)C2c2ccccc2F)o1 (stereo unspecified) returned VIM-2 inhibitor 0, Mdm2-MdmX inh 24, aSyn UTR inh 13, IMP-1 inh -1, 697 NFkB inh 6 and Jurkat NFkB inh 31.
O=C(CCCN1C(=O)/C(=C/c2cccs2)SC1=S)Nc1ccc(O)c(C(=O)O)c1 was read as VIM-2 inhibitor 9.7* and IMP-1 inh 0.
`Cc1ccc2nc3c(cc(C(N)=S)c(=N)n3CCCOC(C)C)c(=O)n2c1` gave VIM-2 inhibitor 7.9*, Mdm2-MdmX inh 49, aSyn UTR inh -64, IMP-1 inh 3, 697 NFkB inh 20 and Jurkat NFkB inh 40.
Screening O=C(CCS(=O)(=O)c1ccc(Br)cc1)NCc1ccco1 returned VIM-2 inhibitor -2, Mdm2-MdmX inh 10, aSyn UTR inh -8, IMP-1 inh 20*, 697 NFkB inh 6 and Jurkat NFkB inh 11.
`CN(C)c1ccc(S(=O)(=O)N2CCC(Cc3ccccc3)CC2)cn1` gave Mdm2-MdmX inh 6, 697 NFkB inh -15 and Jurkat NFkB inh 10.
`Cc1cc(/C=C(\C#N)C(=O)Nc2ccc(F)cc2)c(C)n1-c1ccc(N2CCOCC2)c([N+](=O)[O-])c1` gave VIM-2 inhibitor 1, Mdm2-MdmX inh 23, aSyn UTR inh 9, IMP-1 inh 5.0*, 697 NFkB inh -12 and Jurkat NFkB inh 25.
Screening c1coc(CNc2c3c(nc4ncnn24)CCCC3)c1 returned VIM-2 inhibitor -2, Mdm2-MdmX inh -39, aSyn UTR inh -16, IMP-1 inh -1, 697 NFkB inh -13 and Jurkat NFkB inh 6.
Cc1ccc(C)c(NC(=O)CSc2nnc(C)c(=O)n2N)c1 was read as VIM-2 inhibitor -3, Mdm2-MdmX inh 9, aSyn UTR inh -4, IMP-1 inh -4, 697 NFkB inh 9 and Jurkat NFkB inh 6.
Screening COC(=O)c1cc(NC(=O)Nc2ccccc2)ccc1Cl returned VIM-2 inhibitor -3, Mdm2-MdmX inh 2, aSyn UTR inh -55, IMP-1 inh -4, 697 NFkB inh -14 and Jurkat NFkB inh -35.
For CC1(NC(=O)CCc2ccccc2)CCN(CCCc2ccccc2)C1=O (stereo unspecified) the results were Mdm2-MdmX inh -1, 697 NFkB inh 16 and Jurkat NFkB inh 6.
`CC(C)CC(=O)NC(=S)NNC(=O)c1ccc([N+](=O)[O-])cc1` gave VIM-2 inhibitor -2, Mdm2-MdmX inh 1, aSyn UTR inh 1, IMP-1 inh -2, 697 NFkB inh 0 and Jurkat NFkB inh 1.
Screening O=C(Nc1ccc2c(c1)OCO2)c1cccs1 returned VIM-2 inhibitor -5, Mdm2-MdmX inh -23, aSyn UTR inh -176, IMP-1 inh -2, 697 NFkB inh -90 and Jurkat NFkB inh -85.
For COC(=O)c1c(NC(=O)c2ccco2)sc(C(=O)N(C)C)c1C the results were VIM-2 inhibitor 12*, Mdm2-MdmX inh 22, aSyn UTR inh 8, IMP-1 inh 1, 697 NFkB inh -11 and Jurkat NFkB inh -5.
